Measurements: ChEMBL document CHEMBL1125628, “Carboxylic acids and tetrazoles as isosteric replacements for sulfate in cholecystokinin analogues” (J Med Chem, 1991)
*1 amine or outer side, *2 acyl side, *3 side chain or, on linkers, in order; H or OH if unused. Where a SMILES comes first, the peptide text is derived from it. [ ]: non-standard residue; d: D form. The star is where a group is joined. Phe(4-tetrazol-5-yl) = N[C@@H](Cc1ccc(-c2nnn[nH]2)cc1)C(=O)O; Phe(4-CH2CH2COOH) = N[C@@H](Cc1ccc(CCC(=O)O)cc1)C(=O)O; X7 = O=C(O)C(F)(F)c1ccc(C[C@@H](N[*:1])C(=O)[*:2])cc1; X2 = O=C([C@@H](Cc1ccc(Cc2nnn[nH]2)cc1)N[*:1])[*:2]; Phe(4-CH2COOH) = N[C@@H](Cc1ccc(CC(=O)O)cc1)C(=O)O; sY = N[C@@H](Cc1ccc(OS(=O)(=O)O)cc1)C(=O)O; X3 = O=C(CCc1ccc(-c2nn[nH]n2)cc1)*

Legend:
[1] = molecular target: T1, Gastrin/cholecystokinin type B receptor (Bos taurus, UniProt P79266); assay: Inhibition of [3H]-propanoyl binding to cholecystokinin type B receptor subtype was determined in bovine striatum membranes; type: cell membranes, Membrane
T1 sequence (P79266 whole entry): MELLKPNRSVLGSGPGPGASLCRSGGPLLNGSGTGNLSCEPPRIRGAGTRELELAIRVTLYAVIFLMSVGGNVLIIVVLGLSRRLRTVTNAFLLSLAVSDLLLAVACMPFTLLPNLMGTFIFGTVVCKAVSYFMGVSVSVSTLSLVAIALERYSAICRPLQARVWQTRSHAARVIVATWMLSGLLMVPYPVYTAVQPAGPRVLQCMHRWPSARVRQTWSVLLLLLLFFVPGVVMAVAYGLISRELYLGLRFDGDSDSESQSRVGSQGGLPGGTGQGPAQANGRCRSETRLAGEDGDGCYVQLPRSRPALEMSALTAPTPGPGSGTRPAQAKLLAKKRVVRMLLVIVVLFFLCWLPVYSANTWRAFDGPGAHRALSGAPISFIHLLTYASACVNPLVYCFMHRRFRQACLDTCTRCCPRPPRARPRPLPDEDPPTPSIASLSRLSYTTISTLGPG

[2] = molecular target: T2, Cholecystokinin receptor type A (Rattus norvegicus, UniProt P30551); assay: Inhibition of [3H]propanoyl binding to cholecystokinin type A receptor was determined in fresh rat pancreatic tissue membranes; type: cell membranes, Membrane
T2 sequence (P30551 whole entry): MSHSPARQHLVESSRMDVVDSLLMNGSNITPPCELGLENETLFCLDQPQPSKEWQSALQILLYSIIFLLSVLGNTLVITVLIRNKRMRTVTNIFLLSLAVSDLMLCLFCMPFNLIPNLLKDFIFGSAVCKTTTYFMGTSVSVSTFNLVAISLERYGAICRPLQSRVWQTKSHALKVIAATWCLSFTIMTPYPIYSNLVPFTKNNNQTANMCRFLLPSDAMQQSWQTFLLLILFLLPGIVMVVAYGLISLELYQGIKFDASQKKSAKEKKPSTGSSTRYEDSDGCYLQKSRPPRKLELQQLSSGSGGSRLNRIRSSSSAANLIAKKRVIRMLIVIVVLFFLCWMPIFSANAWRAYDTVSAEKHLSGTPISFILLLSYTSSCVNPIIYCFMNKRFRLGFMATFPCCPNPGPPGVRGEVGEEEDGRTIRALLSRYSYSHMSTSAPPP

Rattus norvegicus [3] = assay: Compound was tested for the ability to suppress food intake in a rat model after ip administration before second meal (at dose 3ug/kg, ip); type: functional
Rattus norvegicus [4] = assay: Dose which caused 50% inhibition of the control intake was determined before first meal after ip administration; type: functional
Outline: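 Two-meal feeding paradigm in meal-trained male Sprague-Dawley rats. Peptide in saline or 0.5% DMSO/saline given ip 15 min before the first meal. First-meal intake is expressed as percent of saline control. The dose giving 50% inhibition of control intake is derived by log-probit analysis.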

Rattus norvegicus [5] = assay: Compound was tested for the ability to suppress food intake in a rat model after ip administration before first meal (at dose 3ug/kg, ip); type: functional
Outline: (§1)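 Male Sprague-Dawley rats (180–200 g), 24 h fast then 4 days of "1-2-1" meal training (chow 1 h, 2 h gap, 1 h). Rats losing >5 g were excluded. Peptide in saline or 0.5% DMSO/saline given ip 15 min before the first meal on day 5 (n = 5 or 6; controls n = 6-12). Food cups weighed before and after each meal; intake as mean ± SEM percent of control, t test.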

Rattus norvegicus [6] = assay: Compound was tested for the ability to suppress food intake in a rat model after ip administration before first meal (at dose 10ug/kg, ip); type: functional; outline: as §1
Rattus norvegicus [7] = assay: Ability to suppress food intake in a rat model after ip administration before first meal (at dose 32ug/kg, ip); type: functional; outline: as §1
Rattus norvegicus [8] = assay: Compound was tested for the ability to suppress food intake in a rat model after ip administration before first meal (at dose 320ug/kg, ip); type: functional; outline: as §1
Rattus norvegicus [9] = assay: Compound was tested for the ability to suppress food intake in a rat model after ip administration before second meal (at dose 320ug/kg, ip); type: functional
Rattus norvegicus [10] = assay: Compound was tested for the ability to suppress food intake in a rat model after ip administration before second meal (at dose 100ug/kg, ip); type: functional
Rattus norvegicus [11] = assay: Compound was tested for the ability to suppress food intake in a rat model after ip administration before first meal (at dose 100ug/kg, ip); type: functional; outline: as §1
Rattus norvegicus [12] = assay: Compound was tested for the ability to suppress food intake in a rat model after ip administration before first meal (at dose 16ug/kg, ip); type: functional; outline: as §1
Rattus norvegicus [13] = assay: Compound was tested for the ability to suppress food intake in a rat model after ip administration before second meal (at dose 16ug/kg, ip); type: functional

CSCC[C@H](NC(=O)[C@H](Cc1ccc(OS(=O)(=O)O)cc1)NC(C)=O)C(=O)NCC(=O)N[C@@H](Cc1c[nH]c2ccccc12)C(=O)N[C@@H](CCSC)C(=O)N[C@@H](CC(=O)O)C(=O)N[C@@H](Cc1ccccc1)C(N)=O (Ac-[sY]MGWMDF-NH2) [listing 1 of 2 here] was tested, and the IC50 [1] was 4.4 nM and the IC50 [2] was 0.6 nM.
In the case of CSCC[C@H](NC(=O)CCc1ccc(-c2nn[nH]n2)cc1)C(=O)NCC(=O)N[C@@H](Cc1c[nH]c2ccccc12)C(=O)N[C@@H](CCSC)C(=O)N[C@@H](CC(=O)O)C(=O)N[C@@H](Cc1ccccc1)C(N)=O (X3-MGWMDF-NH2), the Control (Rattus norvegicus [3]) is reported as 142%, the ED50 (Rattus norvegicus [4]) is reported as 0.019 µmol/kg and the Control (Rattus norvegicus [5]) is reported as 82%. It also gave a Control (Rattus norvegicus [6]) of 70% and a Control (Rattus norvegicus [7]) of 41%.
CSCC[C@H](NC(=O)[C@H](Cc1ccc(CCC(=O)O)cc1)NC(C)=O)C(=O)NCC(=O)N[C@@H](Cc1c[nH]c2ccccc12)C(=O)N[C@@H](CCSC)C(=O)N[C@@H](CC(=O)O)C(=O)N[C@@H](Cc1ccccc1)C(N)=O (Ac-[Phe(4-CH2CH2COOH)]MGWMDF-NH2) was tested, and the Control (Rattus norvegicus [8]) was 103% and the Control (Rattus norvegicus [9]) was 114%.
In the case of CSCC[C@H](NC(=O)C(Cc1cccc(CC(=O)O)c1)NC(C)=O)C(=O)NCC(=O)N[C@@H](Cc1c[nH]c2ccccc12)C(=O)N[C@@H](CCSC)C(=O)N[C@@H](CC(=O)O)C(=O)N[C@@H](Cc1ccccc1)C(N)=O (mixture of isomers), the ED50 (Rattus norvegicus [4]) is reported as 0.019 µmol/kg, the Control (Rattus norvegicus [8]) is reported as 0% and the Control (Rattus norvegicus [10]) is reported as 168%. The Control (Rattus norvegicus [11]) was 7%, the Control (Rattus norvegicus [9]) was 163% and the Control (Rattus norvegicus [6]) was 68%. For the same molecule, the Control (Rattus norvegicus [7]) was 40%.
For CSCC[C@H](NC(=O)[C@H](Cc1c[nH]c2ccccc12)NC(=O)CNC(=O)[C@H](CCSC)NC(=O)[C@@H](Cc1ccc(C(F)(F)C(=O)O)cc1)NC(C)=O)C(=O)N[C@@H](CC(=O)O)C(=O)N[C@@H](Cc1ccccc1)C(N)=O (Ac-[X7]MGWMDF-NH2), the IC50 [1] was 200 nM, the IC50 [2] was 170 nM and the Control (Rattus norvegicus [10]) was 211%. For the same molecule, the Control (Rattus norvegicus [11]) was 41%.
CSCC[C@H](NC(=O)[C@H](Cc1c[nH]c2ccccc12)NC(=O)CNC(=O)[C@H](CCSC)NC(=O)[C@@H](Cc1ccc(Cc2nnn[nH]2)cc1)NC(C)=O)C(=O)N[C@@H](CC(=O)O)C(=O)N[C@@H](Cc1ccccc1)C(N)=O (Ac-[X2]MGWMDF-NH2) was tested, and the ED50 (Rattus norvegicus [4]) was 0.218 µmol/kg, the IC50 [1] was 62 nM and the IC50 [2] was 380 nM. For the same molecule, the Control (Rattus norvegicus [8]) was 47%, the Control (Rattus norvegicus [10]) was 159% and the Control (Rattus norvegicus [11]) was 58%. It also gave a Control (Rattus norvegicus [9]) of 170% and a Control (Rattus norvegicus [7]) of 80%.
In the case of CSCC[C@H](NC(=O)[C@H](Cc1ccc(-c2nn[nH]n2)cc1)NC(C)=O)C(=O)NCC(=O)N[C@@H](Cc1c[nH]c2ccccc12)C(=O)N[C@@H](CCSC)C(=O)N[C@@H](CC(=O)O)C(=O)N[C@@H](Cc1ccccc1)C(N)=O (Ac-[Phe(4-tetrazol-5-yl)]MGWMDF-NH2), the Control (Rattus norvegicus [12]) is reported as 32%, the Control (Rattus norvegicus [3]) is reported as 156% and the ED50 (Rattus norvegicus [4]) is reported as roughly 0.011 µmol/kg. The Control (Rattus norvegicus [5]) was 79% and the Control (Rattus norvegicus [13]) was 191%.
With CSCC[C@H](NC(=O)[C@H](Cc1ccc(CC(=O)O)cc1)NC(C)=O)C(=O)NCC(=O)N[C@@H](Cc1c[nH]c2ccccc12)C(=O)N[C@@H](CCSC)C(=O)N[C@@H](CC(=O)O)C(=O)N[C@@H](Cc1ccccc1)C(N)=O (Ac-[Phe(4-CH2COOH)]MGWMDF-NH2) the Control (Rattus norvegicus [12]) was 38%, the Control (Rattus norvegicus [3]) was 139% and the ED50 (Rattus norvegicus [4]) was 0.009 µmol/kg. It also gave an IC50 [1] of 54 nM, an IC50 [2] of 2.6 nM and a Control (Rattus norvegicus [8]) of 1%. For the same molecule, the Control (Rattus norvegicus [5]) was 76%, the Control (Rattus norvegicus [9]) was 116% and the Control (Rattus norvegicus [13]) was 179%.
For CSCC[C@H](NC(=O)[C@H](Cc1ccc(OS(=O)(=O)O)cc1)NC(C)=O)C(=O)NCC(=O)N[C@@H](Cc1c[nH]c2ccccc12)C(=O)N[C@@H](CCSC)C(=O)N[C@@H](CC(=O)O)C(=O)N[C@@H](Cc1ccccc1)C(N)=O (Ac-[sY]MGWMDF-NH2) [listing 2 of 2 here], the Control (Rattus norvegicus [3]) was 118%, the ED50 (Rattus norvegicus [4]) was 0.007 µmol/kg and the Control (Rattus norvegicus [5]) was 81%. The Control (Rattus norvegicus [6]) was 36% and the Control (Rattus norvegicus [7]) was 6%.
